Measured values published in ChEMBL document CHEMBL1152972, “Rearranged prenylated C6-C3 compounds and a highly oxygenated seco-prezizaane-type sesquiterpene from the stem bark of Illicium oligandrum” (2009).
Activity calls are given as the source filed them. The calls are words filed in the database; no cut-off is given here.

Columns and labels:
[1] = Antiinflammatory activity in rat PMNC assessed as inhibition of platelet activating factor-induced beta-glucuronidase release at 10 uM treated 15 mins before PAF challenge; type: functional; design: scale not given: the % may be the effect or the level left
In short: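 Rat PMN suspension (2.5 × 10^6 cells/mL) preincubated with sample (stock 0.1 M in DMSO, diluted in RPMI-1640) 15 min at 37 °C, then cytochalasin B 5 min, then PAF; stopped on ice after 10 min. Supernatant incubated with phenolphthalein glucuronic acid in 0.1 M HOAc buffer pH 4.6, 37 °C, 18 h; NaOH added, A550 read; inhibitory ratio versus PAF and control wells; ginkgolide B reference.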

[2] = tested on: HCT-8; test: Cytotoxicity against human HCT8 cells; type: functional, cell-based
[3] = tested on: Bel-7402; test: Cytotoxicity against human Bel7402 cells; type: functional, cell-based
[4] = tested on: A549; test: Cytotoxicity against human A549 cells; type: functional, cell-based
[5] = tested on: BGC-823; test: Cytotoxicity against human BGC823 cells; type: functional, cell-based
[6] = tested on: A2780; test: Cytotoxicity against human A2780 cells; type: functional, cell-based

For `C=CCC1=C[C@]2(O)C[C@H](C(C)(C)O)OC2=CC1=O`, the Activity [1] was 4.8%, the Activity [2] was “inactive” and the Activity [3] was “inactive”. For the same compound, the Activity [4] was “inactive”, the Activity [5] was “inactive” and the Activity [6] was “inactive”.
With `C=CC[C@@H]1C[C@]2(O)C[C@H](C(C)(C)O)OC2=CC1=O` [ILLIFUNONE C] the Activity [1] was -9.4%, the Activity [2] was “inactive” and the Activity [3] was “inactive”. For the same compound, the Activity [4] was “inactive”, the Activity [5] was “inactive” and the Activity [6] was “inactive”.
In the case of `C=CC[C@H]1C[C@]2(O)C[C@H](C(C)(C)O)OC2=CC1=O` [ILLIFUNONE D], the Activity [1] is reported as 18%, the Activity [2] is reported as “inactive” and the Activity [3] is reported as “inactive”. For the same compound, the Activity [4] was “inactive”, the Activity [5] was “inactive” and the Activity [6] was “inactive”.
For `C=CCC1=C[C@]2(O)C[C@@H](O)C(C)(C)[C@H](C1=O)C2=O` [ILLIOLIGANONE A], the Activity [1] was -7.7%, the Activity [2] was “inactive” and the Activity [3] was “inactive”. The Activity [4] was “inactive”, the Activity [5] was “inactive” and the Activity [6] was “inactive”.
For `C=CC[C@@]12C=C(C[C@H](O)C(C)(C)O)C(=O)C=C1OCO2` [ILLIOLIGANONE B], the Activity [1] was 33.8%, the Activity [2] was “inactive” and the Activity [3] was “inactive”. The Activity [4] was “inactive”, the Activity [5] was “inactive” and the Activity [6] was “inactive”.
In the case of `C=CC[C@]1(C[C@H](O)C(C)(C)O)C=C2OCOC2=CC1=O` [ILLIOLIGANONE C], the Activity [1] is reported as 20.1%, the Activity [2] is reported as “inactive” and the Activity [3] is reported as “inactive”. The Activity [4] was “inactive”, the Activity [5] was “inactive” and the Activity [6] was “inactive”.
In the case of `C[C@@H]1CC[C@@]2(O)[C@]13C[C@@H](OC(=O)[C@@H]3O)[C@@]1(O)C(=O)OC[C@@]21C` [NEOMAJUCIN], the Activity [1] is reported as 22.4%, the Activity [2] is reported as “inactive” and the Activity [3] is reported as “inactive”. For the same compound, the Activity [4] was “inactive”, the Activity [5] was “inactive” and the Activity [6] was “inactive”.
With `CO[C@]12OC[C@@]3(C)[C@@]4(O)CC[C@@H](COC(=O)c5ccccc5)[C@]4(C[C@@H](O1)[C@@]3(O)CO)[C@H]2O` [OLIGANDRIORTHOLACTONE] the Activity [1] was 15.8%, the Activity [2] was “inactive” and the Activity [3] was “inactive”. The Activity [4] was “inactive”, the Activity [5] was “inactive” and the Activity [6] was “inactive”.
